Measured values published in the RNAGym collection of RNA variant scans (doi:10.1126/science.aae0568).
Variants at the floor of the assay were thinned out.

B1: tRNA (parent)
chain: GUUCCGUUGGCGUAAUGGUAACGCGUCUCCCUCCUAAGGAGAAGACUGCGGGUUCGAGUCCCGUACGGAACG

Variants of: B1
Assay: yeast fitness relative to wild type (ratio to wild type); higher = fitter; tRNA-Arg(CCU), competitive growth, 37 C, YPD
Outline: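 Gene amplicons from the start population and from each of six end populations were read by 100-nucleotide paired-end sequencing. Those end populations came from pooled Saccharomyces cerevisiae strains carrying tRNA-Arg(CCU) gene variants at the native locus, competed in YPD at 37°C for 24 hours. Fitness relative to wild type was worked out from changes in genotype frequencies. Genotypes needed ≥ 100 starting reads, and estimates < 0.5 were set to 0.5.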

Variant	yeast fitness
C5A A21U	0.621
C5A A20G G41C A65U	≤ 0.5
C4U U19C A36G G39A G67A	≤ 0.5
C5A C11U G44C C49U	0.53
C5A A14U A21G G52A	0.533
C4U U8C A36G A40C G44C	≤ 0.5
C4U U8A C33U A36U A65C	≤ 0.5
C4U G9A C24G A37C A57U	0.543
C4U G41A	1.02
C4U G12A C31A A42U	≤ 0.5
C4U U8G A20G U47G A57G	≤ 0.5
C4U G12A A20G C22U	0.532
C4U G10C U47C U59A A69U	≤ 0.5
C5A A36C A69C	0.539
C4U U7G G56C C60G C66U	≤ 0.5
C5A A14U A21C C61U	≤ 0.5
C4U G12A U16A G51A U54A	≤ 0.5
C5A A21C C24A G50C	≤ 0.5
C5A A36G G44A U47C A70U	≤ 0.5
C4U G9C A69C	0.594
C5A A40U G67C	0.627
C4U G10A U28A	≤ 0.5
C4U G50C G51C G56A	≤ 0.5
C4U G12A G67A	0.674

Variant	yeast fitness
C5A A15C C29A G39A C60G A70G	≤ 0.5
C5A A14G C29G C55U A70U	≤ 0.5
C4U G17C C49G G50C	0.652
C4U U16A C61U	0.708
C4U U35C A45G C49G G56A A65C	≤ 0.5
C4U G12A	1.11
C4U U64C	0.962
C5A A14U A15C C24G U26A	0.78
C5A A20C C29U C34A C46A G50A A57U C66U	≤ 0.5
C4U G23C A40U A42G G58C	≤ 0.5
C4U G12A C62U	0.73
C5A C11A C30U C31A G58A G67C	0.548
C4U G10A A43U C55G G56A	≤ 0.5
C4U G9A C22G A42U G56A	≤ 0.5
C5A A36G C66U	0.655
C5A A36G A42C A43U	≤ 0.5
C5A A69U	0.917
C5A A15C C29U C46U U53A	0.52
C4U G67U	0.782
C5A C11A A42U U53A	0.616
C5A C11G A21U C62U	≤ 0.5
C4U U8A G48A C55U	≤ 0.5
C4U G58C A69U	0.785
C4U G23C A36C C66U	≤ 0.5

Variant	yeast fitness
C5A A45U C55U G56A U59A C66G	≤ 0.5
C4U U26G C62G	≤ 0.5
C4U U32A	0.712
C5A A14G C31A C55A C61A G63A	0.536
C5A A40G C66U	0.549
C4U G10A A15C A57C C66G	≤ 0.5
C5A C11G A40G G67C A69U	≤ 0.5
C4U G17A	0.973
C4U U35C	0.715
C4U U35A	0.659
C4U G10C G48C C62A	≤ 0.5
C4U G39C C46G C49G	≤ 0.5
C4U G17A A57U	≤ 0.5
C5A A36U	0.678
C5A A36C	0.608
C4U U7A A37C A40C G51A C55A G58A	≤ 0.5
C5A C11A C24U U26C C29U C31G A42G	≤ 0.5
C5A C11G G41C C49U	≤ 0.5
C5A A20G G39C G52A	0.593
C4U G18C C31U	≤ 0.5
C5A A57U G68U A70G	0.541
C4U U19C A37U C62A	≤ 0.5
C5A A15C G39C	≤ 0.5
C5A C11G G51A C61U	≤ 0.5

Variant	yeast fitness
C4U G23C C30G	≤ 0.5
C4U G25A C34G G52U	≤ 0.5
C4U U13C C33U A65G	0.617
C4U G9A C49U G50A	0.644
C4U U16C A36U C49U G58C C66U	≤ 0.5
C5A A70G	0.922
C5A C11G G48C	≤ 0.5
C4U G6A C46G	0.623
C4U G44A A69C	0.568
C5A A36U G39A A45G G63U	≤ 0.5
C5A A20U C29A	≤ 0.5
C5A A42G G51C	≤ 0.5
C4U U19A G44C U53G	≤ 0.5
C5A A40C	0.727
C5A A40C C46U G52C	0.547
C4U U7C G23A A40U A42C C60A	≤ 0.5
C5A A14U C31G G63A	≤ 0.5
C5A A20U	0.781
C5A A15G C24U C29U C30G U35G	≤ 0.5
C4U U19A C30G A36C U47C	≤ 0.5
C5A A42G G63C	0.59
C5A A37C C46U A65C	≤ 0.5
C4U U16G C66G	≤ 0.5
C4U G10A	0.644

Variant	yeast fitness
C4U U26C G44A G52A C66U	≤ 0.5
C4U U7A	0.743
C4U U32A G50A G67A	≤ 0.5
C5A A40G C49G	0.569
C4U G52A G63C	0.595
C4U U7A A37C	≤ 0.5
C4U U53G	0.558
C4U G12C C49G	0.533
C4U U16A A20U U35C G39C A42C C55G A70G	≤ 0.5
C4U G25A A57U U59A	≤ 0.5
C5A C11U C34A A40U A42U C49A G50C A57C C66G	≤ 0.5
C4U G10A A14U C46U	≤ 0.5
C4U U8A U32G U35A C62U A69C	≤ 0.5
C5A C11G A21U	0.505
C5A C11A	0.592
C4U G10C A14C C27G	0.546
C4U G6A U13C U28C	0.616
C5A A14G C31U C34U C60G G63A	≤ 0.5
C5A C11G G51A	0.538
C4U G23C A36C	0.597
C5A A14U G50A A57U A70G	≤ 0.5
C4U G18A G23C C24G C46G U64G	≤ 0.5
C5A C11G C27U G41C	≤ 0.5
C5A A65C	0.839

Variant	yeast fitness
C4U G6A U8G C31U G63A	≤ 0.5
C4U G17C C49A	0.55
C5A A20G C29A G51C G67C	≤ 0.5
C5A C11G C30U A36C A42G C61G	≤ 0.5
C5A A20C U64A G67A	≤ 0.5
C4U U8C G17C C49A	≤ 0.5
C5A A43U U47C	0.543
C4U G9A C61G	0.566
C4U U13A A14U C29U A37G U59C G68C	≤ 0.5
C4U U54C	0.921
C4U U13A A14U C29U A37G	0.581
C4U U7G C34G G51A	≤ 0.5
C5A A14U U53A	≤ 0.5
C4U U26C A36C A37G U64A A70C	≤ 0.5
C4U G12A U19C U26A	≤ 0.5
C4U G25A G67C	0.58
C4U G12C U26G C55U A69C	0.504
C4U U8A U13C U35C C46A	≤ 0.5
C5A A40G C62U	≤ 0.5
C5A A69U A70C	0.768
C4U U28A A57C C61A	≤ 0.5
C4U G10A U28A A70U	≤ 0.5
C4U G10A C11G A20G C27G A65G	≤ 0.5
C5A A21G G67C	0.933

Variant	yeast fitness
C4U G17A U19G A21G A43G	0.554
C4U G9C	0.688
C4U G9A	0.927
C4U U26G	0.912
C4U U7A G39C	≤ 0.5
C5A A14U C27U C49G A57G	≤ 0.5
C5A A14U U53A U59G	0.597
C5A A21U C24U C27G A70G	≤ 0.5
C4U G6A G9A U13C U28C	≤ 0.5
C4U G12A G39C G44A A57U	≤ 0.5
C4U G12C A20G U47A C49U A57U C61A G68A	≤ 0.5
C4U G23C G51A A69G	0.586
C4U G12A A20G C22U U35A A45C	≤ 0.5
C5A A15C C29A A42C A45G G56C	≤ 0.5
C4U U8A G25C A43U C60G	≤ 0.5
C5A A37U C66U	≤ 0.5
C4U G9C C29G C34G C60G	≤ 0.5
C5A C11U A21C	0.654
C4U G39U	0.834
C4U G18C A57C	0.639
C4U G56A	0.934
C4U U26A A45C	0.53
C4U U16A A40C C55U C61A C66A	0.528
